Experiments:
[1] = biological target: Melanin-concentrating hormone receptor 1 (Mus musculus) (UniProt Q8JZL2); assay: Receptor occupancy ex vivo by displacement of [125I]S36057 binding from MCHR1 in C57BL/6N mouse brain after 6 hrs at 30 mg/kg, po; assay type: functional, organism-based; design: dose 30 mg/kg
Summary of the method: (§1)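 Male C57Bl/6NCrl:BR mice given vehicle (HPβCD) or compound orally; killed by CO2 at 6 or 24 h post-dose (chronic studies: 24 h after last daily dose, n = 3/group). 16 µm frozen caudate putamen sections incubated 30 min at room temperature with 700 pM [125I]-S36057 in MCH-R1 binding buffer; 1 µM MCH defines nonspecific binding. Phosphorimager quantitation; % inhibition versus vehicle.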

[2] = test system: Mus musculus; assay: Reduction of food intake in orally dosed C57BL/6N DIO mouse after 24 hrs at 30 mg/kg relative to control; assay type: functional; conditions: route oral
Summary of the method: (§2)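 Male C57Bl/6NCrl:BR mice made obese on a 45%-fat diet, individually housed, 12 h light/dark, 22 °C; acclimated to oral 20% hydroxypropyl-β-cyclodextrin vehicle for 2-3 days. Single oral 30 mg/kg dose in 20% HPβCD; food intake weighed to 0.01 g at 2, 6 and 24 h, expressed as % of vehicle ± SEM.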

[3] = test system: Mus musculus; assay: Reduction of food intake in orally dosed C57BL/6N DIO mouse after 2 hrs at 30 mg/kg relative to control; assay type: functional; design: Activity: scale not given: the % may be the effect or the level left; conditions: route oral; summary of the method: as §2
[4] = (§3) AUC (0-6h) in rat at 10 mg/kg, po; assay type: ADME, organism-based, Plasma; design: time < 6 hr, dose 10 mg/kg, route oral; conditions: plasma
[5] = test system: Mus musculus; assay: Reduction of food intake in orally dosed C57BL/6N DIO mouse after 6 hrs at 30 mg/kg relative to control; assay type: functional; conditions: route oral; summary of the method: as §2
[6] = biological target: Melanin-concentrating hormone receptor 1 (Mus musculus) (UniProt Q8JZL2); assay: Receptor occupancy ex vivo by displacement of [125I]S36057 binding from MCHR1 in C57BL/6N mouse brain after 24 hrs at 30 mg/kg, po; assay type: functional, organism-based; design: dose 30 mg/kg; summary of the method: as §1
[7] = biological target: T1, Melanin-concentrating hormone receptor 1 (Homo sapiens, UniProt Q99705); assay: Displacement of [125I]MCH from human MCHR1 expressed in CHO cell; assay type: cell-based
T1 sequence (Q99705 whole entry): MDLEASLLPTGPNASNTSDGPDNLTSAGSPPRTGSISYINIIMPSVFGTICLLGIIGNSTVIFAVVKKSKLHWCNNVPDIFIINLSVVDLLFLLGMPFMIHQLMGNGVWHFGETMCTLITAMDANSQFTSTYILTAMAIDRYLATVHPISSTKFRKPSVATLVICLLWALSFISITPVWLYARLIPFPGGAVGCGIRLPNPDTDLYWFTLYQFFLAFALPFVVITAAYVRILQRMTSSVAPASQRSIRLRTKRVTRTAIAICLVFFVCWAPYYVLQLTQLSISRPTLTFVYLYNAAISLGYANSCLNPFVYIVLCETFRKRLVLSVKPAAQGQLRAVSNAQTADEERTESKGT

[8] = test system: Rattus norvegicus; assay: as §3; assay type: ADME, organism-based, Plasma; design: time < 6 hr, dose 10 mg/kg, route oral; conditions: in vivo, 6 h
[9] = biological target: T1, Melanin-concentrating hormone receptor 1; assay: Inhibition of MCH-mediated calcium influx in CHO cells expressing human MCHR1 by FLIPR assay; assay type: functional, cell-based
Summary of the method: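 After two washes, treated with vehicle (buffer, 2% DMSO) or compound, then stimulated with 30 nM MCH; intracellular Ca²⁺ change read by FLIPR.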

Chain of Melanin-concentrating hormone receptor 1 (Mus musculus) (Q8JZL2 whole entry): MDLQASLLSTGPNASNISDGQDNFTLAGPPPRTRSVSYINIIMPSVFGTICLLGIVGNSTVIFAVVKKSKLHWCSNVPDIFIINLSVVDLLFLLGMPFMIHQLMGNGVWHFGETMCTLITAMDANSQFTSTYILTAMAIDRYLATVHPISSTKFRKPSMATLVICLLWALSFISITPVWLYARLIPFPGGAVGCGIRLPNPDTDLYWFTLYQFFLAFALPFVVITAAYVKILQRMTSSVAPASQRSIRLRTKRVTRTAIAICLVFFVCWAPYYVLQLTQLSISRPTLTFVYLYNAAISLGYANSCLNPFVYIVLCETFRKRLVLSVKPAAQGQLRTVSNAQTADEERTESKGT

Row | SMILES | Activity [1] [%] | AUC(0-t) at 6 h [4] [ng·h/mL] | Activity [6] [%] | Ki [7] [nM] | other results
1 | CN1CCN(CCCCN(C(=O)Nc2ccc(F)c(C(F)(F)F)c2)[C@@H]2CC[C@]3(c4cccc(C#N)c4)C[C@H]23)CC1 (relative stereo) | 85 | 1680 |  |  | Food intake (% of vehicle control) [2]: 89.1%; Food intake (% of vehicle) [3]: 81.1%; Food intake (% of vehicle control) [5]: 81.6%
2 | CC(=O)Nc1cccc([C@]23CC[C@@H](N(CCCN4CCN(C)CC4)C(=O)Nc4ccc(F)c(Cl)c4)[C@H]2C3)c1 (relative stereo) | 18 |  | 0 |  | 
3 | N#Cc1cccc([C@@]23CC[C@H](N(CCN4CCCC4)C(=O)Nc4cc(Cl)cc(Cl)c4)[C@@H]2C3)c1 | 69 | 1490 |  | 15 | 
4 | CN1CCN(CCCN(C(=O)Nc2ccc(F)c(C(F)(F)F)c2)[C@@H]2CC[C@]3(c4ccc(C#N)c(F)c4)C[C@H]23)CC1 (relative stereo) | 100 | 1660 | 6 | 3.5 | 
5 | N#Cc1cccc([C@]23CC[C@@H](N(CCN4CCCC4)C(=O)Nc4ccc(F)c(Cl)c4)[C@H]2C3)c1 (relative stereo) |  | 822 |  |  | 
6 | CS(=O)(=O)c1ccc([C@]23CC[C@@H](N(CC4CCN(S(C)(=O)=O)CC4)C(=O)Nc4ccc(F)c(Cl)c4)[C@H]2C3)cc1 (relative stereo) |  |  |  | 974 | 
7 | CN1CCN(CCCN(C(=O)Nc2ccc(F)c(Cl)c2)[C@@H]2CC[C@]3(c4ccc(S(C)(=O)=O)cc4)C[C@H]23)CC1 (relative stereo) | 8 | 2340 |  | 9.3 | 
8 | CN1CCN(CCCN(C(=O)Nc2ccc(F)c(Cl)c2)[C@@H]2CC[C@]3(c4cccc(F)c4)C[C@H]23)CC1 (relative stereo) | 73 | 722 | 0 | 3.3 | 
9 | CN1CCN(CCCN(C(=O)Nc2ccc(F)c(Cl)c2)[C@@H]2CC[C@]3(c4ccc(F)c(F)c4)C[C@H]23)CC1 (relative stereo) | 97 | 1610 | 0 | 4.4 | 
10 | CN1CCN(CCCN(C(=O)Nc2ccc(F)c(Cl)c2)[C@@H]2CC[C@]3(c4cc(F)cc(F)c4)C[C@H]23)CC1 (relative stereo) | 65 | 2740 | 0 | 7 | 
11 | CN1CCN(CCCN(C(=O)Nc2ccc(F)c(Cl)c2)[C@@H]2CC[C@]3(c4cccc(S(C)(=O)=O)c4)C[C@H]23)CC1 (relative stereo) |  |  |  | 727 | 
12 | CN1CCN(CCN(C(=O)Nc2ccc(F)c(C(F)(F)F)c2)[C@@H]2CC[C@]3(c4cccc(C#N)c4)C[C@H]23)CC1 (relative stereo) | 53 | 1460 |  |  | 
13 | CN1CCN(CCCN(C(=O)Nc2ccc(F)c(Cl)c2)[C@@H]2CC[C@]3(c4ccsc4)C[C@H]23)CC1 (relative stereo) | 25 |  | 12 | 13 | 
14 | CN1CCN(CCCN(C(=O)Nc2ccc(F)c(Cl)c2)[C@@H]2CC[C@]3(c4cccc(N)c4)C[C@H]23)CC1 (relative stereo) | 37 |  | 17 | 10 | 
15 | CN1CCN(CCCN(C(=O)Nc2ccc(F)c(Cl)c2)[C@H]2CC[C@@H](c3cccc(C#N)c3)C2)CC1 (relative stereo) |  |  |  | 2190 | 
16 | N#Cc1cccc([C@]23CC[C@@H](N(CCN4CC[C@@H](O)C4)C(=O)Nc4ccc(F)c(Cl)c4)[C@H]2C3)c1 (stereo in doubt; (-)-23d) [listing 1 of 2 here] |  |  |  |  | AUC [8]: 2404 ng·h/mL
17 | COc1cccc([C@]23CC[C@@H](N(CCCN4CCN(C)CC4)C(=O)Nc4ccc(F)c(C(F)(F)F)c4)[C@H]2C3)c1 (relative stereo) | 73 | 571 | 0 | 2.9 | Kb [9]: 8 nM
18 | N#Cc1cccc([C@]23CC[C@@H](N(CCN4CC[C@@H](O)C4)C(=O)Nc4ccc(F)c(C(F)(F)F)c4)[C@H]2C3)c1 | 81 | 2190 |  |  | Food intake (% of vehicle control) [2]: 80.8%; Food intake (% of vehicle) [3]: 65.7%; Food intake (% of vehicle control) [5]: 68.2%
19 | N#Cc1cccc([C@]23CC[C@@H](N(CCN4CC[C@@H](O)C4)C(=O)Nc4ccc(F)c(Cl)c4)[C@H]2C3)c1 (stereo in doubt; (+)-23c) [listing 1 of 2 here] | 32 |  |  |  | 
20 | CN1CCN(CCCN(C(=O)Nc2ccc(F)c(Cl)c2)[C@@H]2CC[C@]3(c4cccc(NS(C)(=O)=O)c4)C[C@H]23)CC1 (relative stereo) |  |  |  | 394 | 

Row | SMILES | Activity [1] [%] | AUC(0-t) at 6 h [4] [ng·h/mL] | Activity [6] [%] | Ki [7] [nM] | other results
21 | CC(C)CN1CCN(CCN(C(=O)Nc2ccc(F)c(C(F)(F)F)c2)[C@@H]2CC[C@]3(c4cccc(C#N)c4)C[C@H]23)CC1 (relative stereo) | 40 | 140 |  |  | 
22 | CN1CCN(CCCN(C(=O)Nc2ccc(F)c(Cl)c2)[C@@H]2CC[C@@H](c3cccc(C#N)c3)C2)CC1 (relative stereo) |  |  |  | 161 | 
23 | CS(=O)(=O)c1ccc([C@]23CC[C@@H](N(CCCN4CCCC4=O)C(=O)Nc4ccc(F)c(Cl)c4)[C@H]2C3)cc1 (relative stereo) |  |  |  | 1620 | 
24 | CN1CCN(CCCN(C(=O)Nc2ccc(F)c(C(F)(F)F)c2)[C@@H]2CC[C@]3(c4ccc(F)c(C#N)c4)C[C@H]23)CC1 (relative stereo) | 81 | 3080 | 36 | 4 | 
25 | CN1CCN(CCCN(C(=O)Nc2ccc(F)c(C(F)(F)F)c2)[C@@H]2CC[C@]3(c4ccc(F)cc4)C[C@H]23)CC1 (relative stereo) | 100 | 2170 | 29 | 1.8 | Kb [9]: 15 nM
26 | N#Cc1ccc([C@]23CC[C@@H](N(CCCN4CCNCC4)C(=O)Nc4ccc(F)c(C(F)(F)F)c4)[C@H]2C3)cc1 (relative stereo) | 27 | 3470 | 0 | 8 | Kb [9]: 9 nM
27 | CN1CCN(CCCN(C(=O)Nc2ccc(F)c(Cl)c2)[C@@H]2CC[C@]3(c4cccc(Cl)c4)C[C@H]23)CC1 |  | 436 |  |  | 
28 | N#Cc1cccc([C@]23CC[C@@H](N(CCN4CCCCC4)C(=O)Nc4ccc(F)c(Cl)c4)[C@H]2C3)c1 (relative stereo) | 57 | 999 |  |  | 
29 | CN1CCN(CCCN(C(=O)Nc2ccc(F)c(C(F)(F)F)c2)[C@@H]2CC[C@]3(c4cccc(F)c4)C[C@H]23)CC1 (relative stereo) | 85 | 888 | 10 | 2.3 | 
30 | N#Cc1cccc(C2=CC(N(CCN3CCCC3)C(=O)Nc3cc(Cl)cc(Cl)c3)CC2)c1 (configuration not stated) |  |  |  | 605 | 
31 | COc1ccc([C@]23CC[C@@H](N(CCCN4CCN(C)CC4)C(=O)Nc4ccc(F)c(C(F)(F)F)c4)[C@H]2C3)cc1 (relative stereo) | 100 | 438 | 7 | 2.8 | Kb [9]: 9 nM
32 | N#Cc1cccc([C@]23CC[C@@H](N(CCN4CC[C@@H](O)C4)C(=O)Nc4ccc(F)c(Cl)c4)[C@H]2C3)c1 (stereo in doubt; (-)-23d) [listing 2 of 2 here] | 57 |  |  |  | 
33 | CN1CCN(CCCN(C(=O)Nc2ccc(F)c(Cl)c2)[C@@H]2CC[C@]3(c4ccccc4)C[C@H]23)CC1 (relative stereo) | 79 | 1130 | 0 |  | 
34 | CN1CCN(CCCN(C(=O)Nc2ccc(F)c(Cl)c2)[C@@H]2CC[C@]3(c4cccnc4)C[C@H]23)CC1 (relative stereo) | 25 |  | 11 |  | 
35 | N#Cc1cccc([C@]23CC[C@@H](N(CCN4CC[C@@H](O)C4)C(=O)Nc4ccc(F)c(Cl)c4)[C@H]2C3)c1 (stereo in doubt; (+)-23c) [listing 2 of 2 here] |  |  |  | 13 | AUC [8]: 585 ng·h/mL
36 | CN1CCN(CCCN(C(=O)Nc2ccc(F)c(Cl)c2)[C@@H]2CC[C@]3(c4ccc(OC(F)(F)F)cc4)C[C@H]23)CC1 (relative stereo) | 96 | 578 | 15 |  | Food intake (% of vehicle control) [2]: 85.9%; Activity [3]: 86.2%; Food intake (% of vehicle control) [5]: 80.5%
37 | N#Cc1cccc([C@]23CC[C@@H](N(CCCCN4CCOCC4)C(=O)Nc4ccc(F)c(C(F)(F)F)c4)[C@H]2C3)c1 (relative stereo) | 64 | 450 |  | 2.5 | Food intake (% of vehicle control) [2]: 94.1%; Food intake (% of vehicle) [3]: 88%; Food intake (% of vehicle control) [5]: 83.4%
38 | Cc1cccc([C@]23CC[C@@H](N(CCCN4CCN(C)CC4)C(=O)Nc4ccc(F)c(Cl)c4)[C@H]2C3)c1 (relative stereo) | 0 |  | 4 | 33 | 
39 | N#Cc1cccc([C@]23CC[C@@H](N(CCCCN4CCCCC4)C(=O)Nc4ccc(F)c(C(F)(F)F)c4)[C@H]2C3)c1 (relative stereo) | 72 | 1160 |  |  | Food intake (% of vehicle control) [2]: 102%; Food intake (% of vehicle) [3]: 92%; Food intake (% of vehicle control) [5]: 101.1%
40 | CN1CCN(CCCN(C(=O)Nc2ccc(F)c(Cl)c2)[C@@H]2CC[C@]3(c4cccc(OC(F)(F)F)c4)C[C@H]23)CC1 (relative stereo) | 39 | 504 | 12 | 29 | 

— ChEMBL document CHEMBL1146084, “Discovery of orally efficacious melanin-concentrating hormone receptor-1 antagonists as antiobesity agents. Synthesis, SAR, and biological evaluation of bicyclo[3.1.0]hexyl ureas” (J Med Chem, 2006)
